# Experimental data reported in ChEMBL document CHEMBL3352597, “Heck products of parthenolide and melampomagnolide-B as anticancer modulators that modify cell cycle progression” (Eur J Med Chem, 2014).
# Experiments:
# Format in all cases: functional
# NCI-H460 = test: Anticancer activity against human NCI-H460 cells
# Procedure, shortened: (§1)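 NCI 60 human cancer cell line panel, multiple-dose testing at five concentrations (10^-4, 10^-5, 10^-6, 10^-7 and 10^-8 M). Dose-response curves plot cytotoxic effect against log10 of drug concentration for each cell line. GI50 is the molar concentration giving 50% growth inhibition; LC50 is the concentration killing 50% of cells.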
# [1] = Anticancer activity against human SF539 cells; procedure, shortened: as §1
# SK-MEL-5 = test: Anticancer activity against human SK-MEL-5 cells; procedure, shortened: as §1
# [2] = Anticancer activity against human UACC257 cells
# Procedure, shortened: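 NCI 60 human tumour cell line screen. A single-concentration pre-screen was run at 10^-5 M. Compounds selected from it were then tested at five concentrations, 10^-4 to 10^-8 M. Dose-response curves plotted cytotoxic effect against log10 of the drug concentration for each cell line. GI50 is the molar concentration giving 50% growth inhibition, and LC50 the concentration killing 50% of cells.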
# [3] = Anticancer activity against human SKOV3 cells; procedure, shortened: as §1
# MCF7 = test: Anticancer activity against human MCF7 cells; procedure, shortened: as §1
# [4] = read-out: LC50 (the source's name)
compound,measurement,setting,value
C/C1=C\CC[C@@]2(C)O[C@@H]2[C@H]2OC(=O)/C(=C/c3ccsc3)[C@@H]2CC1,GI50,NCI-H460,29.3 µM
same,CC50,NCI-H460; [4],> 100 µM
same,GI50,[1]; SF-539,16.1 µM
same,CC50,"[1]; SF-539, read-out: LC50 (the source's name)",62.2 µM
same,GI50,SK-MEL-5,16.3 µM
same,LC50,SK-MEL-5,60.4 µM
same,GI50,[2]; UACC-257,16.6 µM
same,CC50,"[2]; UACC-257, read-out: LC50 (the source's name)",> 100 µM
same,GI50,[3]; SK-OV-3,44.9 µM
same,CC50,"[3]; SK-OV-3, read-out: LC50 (the source's name)",> 100 µM
same,GI50,MCF7,20 µM
same,CC50,MCF7; [4],> 100 µM
